Reference: ChEMBL document CHEMBL3232768, “Structure-activity relationships of β-hydroxyphosphonate nucleoside analogues as cytosolic 5'-nucleotidase II potential inhibitors: synthesis, in vitro evaluation and molecular modeling studies” (Eur J Med Chem, 2014)

How the values were obtained:
[1] = Competitive inhibition of recombinant C-terminal His-tagged cN2 N-terminal 30 amino acid deletion mutant (unknown origin) expressed in Escherichia coli BL21 using IMP as substrate by double reciprocal plot analysis; design: species or system Homo sapiens
Summary of the method: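 Kinetic assay with His-Trap and Superdex 75-purified enzyme at 0.1. Buffer was 50 mM imidazole pH 6.5, 500 mM NaCl, 10 mM MgCl₂, 1 mM DTT, with enzyme and substrate freshly prepared in it. Rate constants were measured at IMP from 200 to 3 mM to derive Ki. It was also used for compounds that react with the malachite green colorant.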

Homo sapiens = organism: Homo sapiens; experiment: Inhibition of recombinant C-terminal His-tagged cN2 N-terminal 30 amino acid deletion mutant (unknown origin) expressed in Escherichia coli BL21 using IMP as substrate at 1 mM after 5 mins by green malachite phosphate assay
Summary of the method: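 Enzyme was purified from E. coli BL21 carrying pET24b by His-Trap affinity and then Superdex 75 gel filtration. Final enzyme was 0.1 in 50 mM imidazole pH 6.5, 500 mM NaCl, 10 mM MgCl₂, 1 mM DTT on ice. The reaction was started with 50 IMP plus equimolar Mg²⁺ and run 5 min at 37 °C. Malachite green reagent stopped it; released phosphate was read above 630 nm against a phosphate calibration curve.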

Row | SMILES | inhibition (Homo sapiens) | Ki [1]
1 | Nc1ccn([C@@H]2O[C@H]([C@H](O)CP(=O)(O)O)[C@@H](O)[C@H]2O)c(=O)n1 | 85% | 1.74 mM
2 | CC(C)(C)C#Cc1cn([C@@H]2O[C@H]([C@H](O)CP(=O)(O)O)[C@@H](O)[C@H]2O)c(=O)nc1N | 46% | 7.33 mM
3 | CCOP(=O)(C[C@@H](O)[C@H]1O[C@@H](n2ccc(=O)[nH]c2=O)[C@@H](O)[C@@H]1O)OCC | 2% | –
4 | CCCCC#Cc1cn([C@@H]2O[C@H]([C@H](O)CP(=O)(O)O)[C@@H](O)[C@H]2O)c(=O)nc1N | 40% | –
5 | O=c1[nH]c(=O)n([C@@H]2O[C@H]([C@H](O)CP(=O)(O)O)[C@@H](O)[C@H]2O)cc1/C=C/c1ccccc1 | – | 3.36 mM
6 | CCOP(=O)(C[C@@H](O)[C@H]1O[C@@H](n2ccc(=O)[nH]c2=O)[C@H](O)[C@@H]1O)OCC | 11% | –
7 | CC(C)(C)C#Cc1cn([C@@H]2O[C@H]([C@H](O)CP(=O)(O)O)[C@@H](O)[C@H]2O)c(=O)[nH]c1=O | – | 5.94 mM
8 | O=c1ccn([C@@H](CO)O[C@@H](CO)[C@H](O)CP(=O)(O)O)c(=O)[nH]1 | 20% | –
9 | CCOP(=O)(C[C@@H](O)[C@H](CO)O[C@H](CO)n1ccc(N)nc1=O)OCC | 21% | –
10 | O=c1[nH]c(=O)n([C@@H]2O[C@H]([C@H](O)CP(=O)(O)O)[C@@H](O)[C@H]2O)cc1C#Cc1ccccc1 | – | 2.18 mM
11 | CCOP(=O)(C[C@@H](O)[C@H]1O[C@@H](n2ccc(N)nc2=O)[C@@H](O)[C@@H]1O)OCC | 20% | –
12 | Nc1nc(=O)n([C@@H]2O[C@H]([C@H](O)CP(=O)(O)O)[C@@H](O)[C@H]2O)cc1/C=C/c1ccccc1 | – | 1.14 mM
13 | Nc1nc(=O)n([C@@H]2O[C@H]([C@H](O)CP(=O)(O)O)[C@@H](O)[C@H]2O)cc1C#Cc1ccccc1 | – | 8.85 mM
14 | CCOP(=O)(C[C@@H](O)[C@H]1O[C@@H](n2ccc(=O)[nH]c2=O)[C@H](O)[C@H]1O)OCC | 26% | –
15 | CCOP(=O)(C[C@@H](O)[C@H](CO)O[C@H](CO)n1ccc(=O)[nH]c1=O)OCC | 10% | –
16 | Nc1ccn([C@@H](CO)O[C@@H](CO)[C@H](O)CP(=O)(O)O)c(=O)n1 | 45% | 4.06 mM
17 | CCOP(=O)(C[C@@H](O)[C@H]1O[C@@H](n2ccc(N)nc2=O)[C@H](O)[C@@H]1O)OCC | 18% | –

Further lines, with some results ahead:

Row | inhibition (Homo sapiens) | SMILES | Ki [1]
18 | 25% | O=c1ccn([C@@H]2O[C@H]([C@H](O)CP(=O)(O)O)[C@H](O)[C@@H]2O)c(=O)[nH]1 | > 50 mM
19 | 25% | O=c1ccn([C@@H]2O[C@H]([C@H](O)CP(=O)(O)O)[C@H](O)[C@H]2O)c(=O)[nH]1 | –
20 | 25% | O=c1ccn([C@@H]2O[C@H]([C@H](O)CP(=O)(O)O)[C@@H](O)[C@@H]2O)c(=O)[nH]1 | > 100 mM
21 | 24% | O=c1[nH]c(=O)n([C@@H]2O[C@H]([C@H](O)CP(=O)(O)O)[C@@H](O)[C@H]2O)cc1-c1ccccc1 | –
22 | 60% | Nc1nc(=O)n([C@@H]2O[C@H]([C@H](O)CP(=O)(O)O)[C@@H](O)[C@H]2O)cc1-c1ccccc1 | 2.01 mM
23 | 43% | O=c1ccn([C@@H]2O[C@H]([C@@H](O)CP(=O)(O)O)[C@@H](O)[C@H]2O)c(=O)[nH]1 | –
24 | 72% | O=c1ccn([C@@H]2O[C@H]([C@H](O)CP(=O)(O)O)[C@@H](O)[C@H]2O)c(=O)[nH]1 | 2.08 mM
25 | 35% | Nc1ccn([C@@H]2O[C@H]([C@H](O)CP(=O)(O)O)[C@H](O)[C@@H]2O)c(=O)n1 | 11.1 mM
26 | 42% | Nc1ccn([C@@H]2O[C@H]([C@@H](O)CP(=O)(O)O)[C@@H](O)[C@H]2O)c(=O)n1 | –
27 | 48% | Nc1ccn([C@@H]2O[C@H]([C@H](O)CP(=O)(O)O)[C@H](O)[C@H]2O)c(=O)n1 | 8.9 mM
28 | 45% | CCCCC#Cc1cn([C@@H]2O[C@H]([C@H](O)CP(=O)(O)O)[C@@H](O)[C@H]2O)c(=O)[nH]c1=O | –
29 | 80% | Nc1ccn([C@@H]2O[C@H]([C@H](O)CP(=O)(O)O)[C@@H](O)[C@@H]2O)c(=O)n1 | 0.978 mM
